ChEMBL document CHEMBL3046428, “Isolation, characterization and antifungal activity of major constituents of the Himalayan lichen Parmelia reticulata Tayl” (2011)
In brackets after ≈: the same amount, converted by molar mass.

Key:
Assay type in all cases: functional
Rhizoctonia solani [1] = test: Antifungal activity against Rhizoctonia solani assessed as growth inhibition by poisoned food technique; details: read-out: ED50 (the source's name)
Outline: (§1)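 ED50 from poisoned-food growth inhibition on PDA at 250, 125 and 62.5 μg/mL in medium, with an acetone control. Plates were inoculated with a 5 mm mycelial disc, incubated at 28 °C, and colony diameter was measured in quadruplicate. Percent inhibition was corrected by Abbott's formula, using a correction factor from the 9 cm dish diameter, and ED50 (μg/mL) was derived by probit analysis.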

Rhizoctonia solani [2] = test: Antifungal activity against Rhizoctonia solani assessed as growth inhibition at 31 ug/ml by poisoned food technique
Outline: (§2)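 Poisoned-food assay on potato dextrose agar: test material is dissolved and diluted in acetone and mixed into the medium before pouring, with an acetone-only control. A 5 mm mycelial disk is cut from the growing edge of a 2-week-old colony and placed inoculum-down at the plate centre. Plates are incubated at 28 °C until control growth is nearly complete. Colony diameter is measured, and % inhibition = (C−T)/C×100. Four replicates give the mean.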

Athelia rolfsii [3] = test: Antifungal activity against Athelia rolfsii assessed as growth inhibition at 31 ug/ml by poisoned food technique; details: Agroathelia rolfsii; outline: as §2
Athelia rolfsii [4] = test: Antifungal activity against Athelia rolfsii assessed as growth inhibition at 7.25 ug/ml by poisoned food technique; details: Agroathelia rolfsii; outline: as §2
Athelia rolfsii [5] = test: Antifungal activity against Athelia rolfsii assessed as growth inhibition by poisoned food technique; details: Agroathelia rolfsii; read-out: ED50 (the source's name); outline: as §1
[6] = system: Globisporangium debaryanum; test: Antifungal activity against Pythium debaryanum assessed as growth inhibition at 7.25 ug/ml by poisoned food technique; outline: as §2
Athelia rolfsii [7] = test: Antifungal activity against Athelia rolfsii assessed as growth inhibition at 15.50 ug/ml by poisoned food technique; details: Agroathelia rolfsii; outline: as §2
Pythium aphanidermatum [8] = test: Antifungal activity against Pythium aphanidermatum assessed as growth inhibition at 15.50 ug/ml by poisoned food technique; outline: as §2
Pythium aphanidermatum [9] = test: Antifungal activity against Pythium aphanidermatum assessed as growth inhibition at 7.25 ug/ml by poisoned food technique; outline: as §2
Pythium aphanidermatum [10] = test: Antifungal activity against Pythium aphanidermatum assessed as growth inhibition by poisoned food technique; details: read-out: ED50 (the source's name); outline: as §1
[11] = system: Globisporangium debaryanum; test: Antifungal activity against Pythium debaryanum assessed as growth inhibition by poisoned food technique; details: read-out: ED50 (the source's name); outline: as §1
[12] = system: Globisporangium debaryanum; test: Antifungal activity against Pythium debaryanum assessed as growth inhibition at 15.50 ug/ml by poisoned food technique; outline: as §2
[13] = system: Globisporangium debaryanum; test: Antifungal activity against Pythium debaryanum assessed as growth inhibition at 31 ug/ml by poisoned food technique; outline: as §2
Rhizoctonia solani [14] = test: Antifungal activity against Rhizoctonia solani assessed as growth inhibition at 15.50 ug/ml by poisoned food technique; outline: as §2
Rhizoctonia solani [15] = test: Antifungal activity against Rhizoctonia solani assessed as growth inhibition at 7.25 ug/ml by poisoned food technique; outline: as §2
Fusarium udum [16] = test: Antifungal activity against Fusarium udum assessed as growth inhibition at 31 ug/ml by poisoned food technique; outline: as §2
Macrophomina phaseolina [17] = test: Antifungal activity against Rhizoctonia bataticola assessed as growth inhibition at 31 ug/ml by poisoned food technique; outline: as §2
Fusarium udum [18] = test: Antifungal activity against Fusarium udum assessed as growth inhibition by poisoned food technique; details: read-out: ED50 (the source's name); outline: as §1
Macrophomina phaseolina [19] = test: Antifungal activity against Rhizoctonia bataticola assessed as growth inhibition at 7.25 ug/ml by poisoned food technique; outline: as §2
Macrophomina phaseolina [20] = test: Antifungal activity against Rhizoctonia bataticola assessed as growth inhibition by poisoned food technique; details: read-out: ED50 (the source's name); outline: as §1
Fusarium udum [21] = test: Antifungal activity against Fusarium udum assessed as growth inhibition at 15.50 ug/ml by poisoned food technique; outline: as §2
Macrophomina phaseolina [22] = test: Antifungal activity against Rhizoctonia bataticola assessed as growth inhibition at 15.50 ug/ml by poisoned food technique; outline: as §2
Fusarium udum [23] = test: Antifungal activity against Fusarium udum assessed as growth inhibition at 7.25 ug/ml by poisoned food technique; outline: as §2
Pythium aphanidermatum [24] = test: Antifungal activity against Pythium aphanidermatum assessed as growth inhibition at 31 ug/ml by poisoned food technique; outline: as §2
Macrophomina phaseolina [25] = test: Antifungal activity against Rhizoctonia bataticola assessed as growth inhibition at 62.5 ug/ml by poisoned food technique
Outline: (§3)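 Poisoned-food assay on PDA. Test material was diluted in acetone and mixed into molten medium at final 250, 125 or 62.5 μg/mL, with 1 mL acetone as control. Plates received a 5 mm mycelial disc from the front of a 2-week-old colony and were incubated at 28 °C until control growth was nearly complete. Colony diameter was measured, giving %I = (C−T)/C×100. Mean ± SD of four replicates.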

Athelia rolfsii [26] = test: Antifungal activity against Athelia rolfsii assessed as growth inhibition at 62.5 ug/ml by poisoned food technique; details: Agroathelia rolfsii; outline: as §3
Macrophomina phaseolina [27] = test: Antifungal activity against Rhizoctonia bataticola assessed as growth inhibition at 250 ug/ml by poisoned food technique; outline: as §3
[28] = system: Globisporangium debaryanum; test: Antifungal activity against Pythium debaryanum assessed as growth inhibition at 250 ug/ml by poisoned food technique; outline: as §3
Pythium aphanidermatum [29] = test: Antifungal activity against Pythium aphanidermatum assessed as growth inhibition at 125 ug/ml by poisoned food technique; outline: as §3
Fusarium udum [30] = test: Antifungal activity against Fusarium udum assessed as growth inhibition at 250 ug/ml by poisoned food technique; outline: as §3
Fusarium udum [31] = test: Antifungal activity against Fusarium udum assessed as growth inhibition at 62.5 ug/ml by poisoned food technique; outline: as §3
Athelia rolfsii [32] = test: Antifungal activity against Athelia rolfsii assessed as growth inhibition at 125 ug/ml by poisoned food technique; details: Agroathelia rolfsii; outline: as §3
Pythium aphanidermatum [33] = test: Antifungal activity against Pythium aphanidermatum assessed as growth inhibition at 250 ug/ml by poisoned food technique; outline: as §3
Macrophomina phaseolina [34] = test: Antifungal activity against Rhizoctonia bataticola assessed as growth inhibition at 125 ug/ml by poisoned food technique; outline: as §3
Pythium aphanidermatum [35] = test: Antifungal activity against Pythium aphanidermatum assessed as growth inhibition at 62.5 ug/ml by poisoned food technique; outline: as §3
Athelia rolfsii [36] = test: Antifungal activity against Athelia rolfsii assessed as growth inhibition at 250 ug/ml by poisoned food technique; details: Agroathelia rolfsii; outline: as §3
Rhizoctonia solani [37] = test: Antifungal activity against Rhizoctonia solani assessed as growth inhibition at 250 ug/ml by poisoned food technique; outline: as §3
[38] = system: Globisporangium debaryanum; test: Antifungal activity against Pythium debaryanum assessed as growth inhibition at 125 ug/ml by poisoned food technique; outline: as §3
Fusarium udum [39] = test: Antifungal activity against Fusarium udum assessed as growth inhibition at 125 ug/ml by poisoned food technique; outline: as §3
Rhizoctonia solani [40] = test: Antifungal activity against Rhizoctonia solani assessed as growth inhibition at 62.5 ug/ml by poisoned food technique; outline: as §3
[41] = system: Globisporangium debaryanum; test: Antifungal activity against Pythium debaryanum assessed as growth inhibition at 62.5 ug/ml by poisoned food technique; outline: as §3
Rhizoctonia solani [42] = test: Antifungal activity against Rhizoctonia solani assessed as growth inhibition at 125 ug/ml by poisoned food technique; outline: as §3

Q: CCCCC(O)(Cn1cncn1)c1ccc(Cl)cc1Cl (stereo not drawn) [HEXACONAZOLE] was tested. Which EC50 (Rhizoctonia solani [1]) did it give?
A: 18.3 µg/mL (≈ 58.2 µM)

Q: What about the inhibition at 31 µg/mL (Rhizoctonia solani [2]) of the same molecule?
A: 72.6%

Q: And the inhibition at 31 µg/mL (Athelia rolfsii [3])?
A: 90.7%

Q: What about the inhibition at 7.25 µg/mL (Athelia rolfsii [4]) of the same molecule?
A: 28.2%

Q: And the EC50 (Athelia rolfsii [5])?
A: 13.4 µg/mL (≈ 42.7 µM)

Q: What about the inhibition at 7.25 µg/mL [6] of the same molecule?
A: 11.1%

Q: And the inhibition at 15.5 µg/mL (Athelia rolfsii [7])?
A: 45.3%

Q: And the inhibition at 15.5 µg/mL (Pythium aphanidermatum [8])?
A: 32.7%

Q: And the inhibition at 7.25 µg/mL (Pythium aphanidermatum [9])?
A: 14.1%

Q: What about the EC50 (Pythium aphanidermatum [10]) of the same molecule?
A: 22.1 µg/mL (≈ 70.2 µM)

Q: What about the EC50 [11] of the same molecule?
A: 25.9 µg/mL (≈ 82.5 µM)

Q: What about the inhibition at 15.5 µg/mL [12] of the same molecule?
A: 26.3%

Q: What about the inhibition at 31 µg/mL [13] of the same molecule?
A: 59.2%

Q: And the inhibition at 15.5 µg/mL (Rhizoctonia solani [14])?
A: 38.2%

Q: And the inhibition at 7.25 µg/mL (Rhizoctonia solani [15])?
A: 20.6%

Q: And the inhibition at 31 µg/mL (Fusarium udum [16])?
A: 70%

Q: And the inhibition at 31 µg/mL (Macrophomina phaseolina [17])?
A: 87%

Q: And the EC50 (Fusarium udum [18])?
A: 22 µg/mL (≈ 70 µM)

Q: What about the inhibition at 7.25 µg/mL (Macrophomina phaseolina [19]) of the same molecule?
A: 60.1%

Q: And the EC50 (Macrophomina phaseolina [20])?
A: 4.4 µg/mL (≈ 14 µM)

Q: What about the inhibition at 15.5 µg/mL (Fusarium udum [21]) of the same molecule?
A: 23.7%

Q: And the inhibition at 15.5 µg/mL (Macrophomina phaseolina [22])?
A: 73.2%

Q: What about the inhibition at 7.25 µg/mL (Fusarium udum [23]) of the same molecule?
A: 18.6%

Q: What about the inhibition at 31 µg/mL (Pythium aphanidermatum [24]) of the same molecule?
A: 65.3%

Q: Which results are given for COC(=O)c1c(C)cc(O)c(C=O)c1O [METHYL HAEMATOMMATE]?
A: EC50 (Rhizoctonia solani [1]): 50.5 µg/mL (≈ 240 µM); inhibition at 62.5 µg/mL (Macrophomina phaseolina [25]): 53.1%; inhibition at 62.5 µg/mL (Athelia rolfsii [26]): 44.2%; EC50 (Athelia rolfsii [5]): 60.3 µg/mL (≈ 287 µM); inhibition at 250 µg/mL (Macrophomina phaseolina [27]): 78.2%; EC50 (Pythium aphanidermatum [10]): 90.6 µg/mL (≈ 431 µM); EC50 [11]: 88.2 µg/mL (≈ 420 µM); inhibition at 250 µg/mL [28]: 71.3%; inhibition at 125 µg/mL (Pythium aphanidermatum [29]): 46.4%; inhibition at 250 µg/mL (Fusarium udum [30]): 67.3%; EC50 (Fusarium udum [18]): 71.2 µg/mL (≈ 339 µM); inhibition at 62.5 µg/mL (Fusarium udum [31]): 46.5%; inhibition at 125 µg/mL (Athelia rolfsii [32]): 66.6%; inhibition at 250 µg/mL (Pythium aphanidermatum [33]): 69.3%; inhibition at 125 µg/mL (Macrophomina phaseolina [34]): 61.4%; inhibition at 62.5 µg/mL (Pythium aphanidermatum [35]): 24.4%; inhibition at 250 µg/mL (Athelia rolfsii [36]): 89.2%; EC50 (Macrophomina phaseolina [20]): 52.9 µg/mL (≈ 252 µM); inhibition at 250 µg/mL (Rhizoctonia solani [37]): 81.7%; inhibition at 125 µg/mL [38]: 47.3%; inhibition at 125 µg/mL (Fusarium udum [39]): 50.5%; inhibition at 62.5 µg/mL (Rhizoctonia solani [40]): 50.6%; inhibition at 62.5 µg/mL [41]: 34%; inhibition at 125 µg/mL (Rhizoctonia solani [42]): 72.6%
